Data reported in ChEMBL document CHEMBL4680082 (J Med Chem, 2016).
Values joined by “and” are separate entries in the source; they are usually repeats but may differ in a detail not shown here. Equal values may be shown once. Active and inactive are the calls of the source. The calls are words filed in the database; no cut-off is given here.

Key:
[1] = molecular target: T1, 5-hydroxytryptamine receptor 2C (Homo sapiens) (UniProt P28335); assay: Bias factor, ratio of log(Emax/EC50) of lorcaserin to test compound for agonist activity at human 5-HT2C INI receptor expressed in human HEK293 cells assessed as induction of beta-arrestin-2 recruitment incubated for 20 hrs by Tango assay; format: cell-based
T1 sequence (whole entry): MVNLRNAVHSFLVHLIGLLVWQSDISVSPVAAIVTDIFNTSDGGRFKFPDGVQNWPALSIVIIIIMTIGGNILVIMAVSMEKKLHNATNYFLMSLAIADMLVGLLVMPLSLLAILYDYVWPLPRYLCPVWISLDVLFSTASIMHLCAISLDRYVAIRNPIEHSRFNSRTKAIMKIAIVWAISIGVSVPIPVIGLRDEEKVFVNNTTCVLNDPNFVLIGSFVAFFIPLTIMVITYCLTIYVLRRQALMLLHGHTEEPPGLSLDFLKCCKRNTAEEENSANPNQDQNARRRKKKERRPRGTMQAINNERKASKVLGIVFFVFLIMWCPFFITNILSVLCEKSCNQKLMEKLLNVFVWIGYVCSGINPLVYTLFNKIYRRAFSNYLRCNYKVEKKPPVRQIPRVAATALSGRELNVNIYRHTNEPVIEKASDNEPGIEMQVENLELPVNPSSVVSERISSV
In short: (§1)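 Tango assay in HTLA cells (HEK line expressing TEV-fused β-arrestin-2 and tTA-driven luciferase) transfected with 5-HT2C INI–tTA fusion carrying a TEV site. Cells were stimulated with the same dilutions used for FLIPR, 20 h at 37 °C and 5% CO2, then lysed with Bright-Glo for 20 min at room temperature and read by luminescence. Data normalized to % 5-HT and fitted sigmoidally; n = 3 in triplicate. Bias from log(Emax/EC50).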

[2] = molecular target: T2, 5-hydroxytryptamine receptor 2C (Homo sapiens, UniProt P28335); assay: Agonist activity at human 5-HT2C INI receptor expressed in human HEK293 cells assessed as induction of beta-arrestin-2 recruitment incubated for 20 hrs by Tango assay; format: cell-based; in short: as §1
T2 sequence (P28335 whole entry): T1 sequence (whole entry)

[3] = molecular target: T1, 5-hydroxytryptamine receptor 2C (Homo sapiens); assay: Agonist activity at human 5-HT2C INI receptor expressed in human HEK293 cells assessed as induction of beta-arrestin-2 recruitment by measuring log (Emax/EC50) incubated for 20 hrs by Tango assay relative to 5HT; format: cell-based; in short: as §1
[4] = molecular target: T1, 5-hydroxytryptamine receptor 2C (Homo sapiens); assay: Bias factor, ratio of log(Emax/EC50) of lorcaserin to test compound for agonist activity at human 5-HT2C INI receptor expressed in human Flp-In-293 cells assessed as induction of calcium flux incubated for 1 hr by Fluo-4 direct dye based FLIPR assay; format: functional, cell-based
In short: (§2)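 Calcium flux in Flp-In-293 cells stably expressing the human 5-HT2C INI isoform, Fluo-4 Direct loading for 1 h at 37 °C. Drug dilutions identical to those in the parallel Tango assay, 300 s read at 1 read/s, normalized to % 5-HT. Triplicate, mean ± SEM (n = 3). Bias factors were calculated from change in relative activity, log(Emax/EC50).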

[5] = molecular target: T2, 5-hydroxytryptamine receptor 2C; assay: Agonist activity at human 5-HT2C INI receptor expressed in human Flp-In-293 cells assessed as induction of calcium flux incubated for 1 hr by Fluo-4 direct dye based FLIPR assay; format: functional, cell-based; in short: as §2
[6] = molecular target: T1, 5-hydroxytryptamine receptor 2C (Homo sapiens); assay: Agonist activity at human 5-HT2C INI receptor expressed in human Flp-In-293 cells assessed as induction of calcium flux by measuring log (Emax/EC50) incubated for 1 hr by Fluo-4 direct dye based FLIPR assay; format: functional, cell-based; in short: as §2
[7] = molecular target: T1, 5-hydroxytryptamine receptor 2C (Homo sapiens); assay: Agonist activity at human 5-HT2C INI receptor expressed in human HEK293 cells assessed as induction of beta-arrestin-2 recruitment incubated for 20 hrs by Tango assay relative to 5HT; format: cell-based; in short: as §1
[8] = molecular target: T1, 5-hydroxytryptamine receptor 2C (Homo sapiens); assay: Agonist activity at human 5-HT2C INI receptor expressed in human Flp-In-293 cells assessed as induction of calcium flux incubated for 1 hr by Fluo-4 direct dye based FLIPR assay relative to 5-HT; format: functional, cell-based; in short: as §2
[9] = molecular target: T1, 5-hydroxytryptamine receptor 2C (Homo sapiens); assay: Induction of Gq-mediated receptor desensitization at human 5-HT2C INI receptor expressed in human Flp-In-293 cells assessed as reduction in Emax for [3H]myo-inositol accumulation at 1 uM after 20 hrs; format: functional, cell-based; conditions: filed as partial agonist
In short: (§3)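 PI hydrolysis: Flp-In-293 5-HT2C INI cells, 25,000/well, labelled 16-18 h with [3H]-myo-inositol (2 µCi/well) in inositol-free DMEM, washed. Drug (1 µM) in HBSS/HEPES pH 7.4 buffer for the indicated times (5 min to 40 h). LiCl (15 mM final) added 2 h before lysis with cold 50 mM formic acid at 4 °C overnight. [3H]-inositol phosphates captured on yttrium silicate beads and counted as CPM.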

[10] = molecular target: T1, 5-hydroxytryptamine receptor 2C (Homo sapiens); assay: Induction of Gq-mediated receptor desensitization at human 5-HT2C INI receptor expressed in human Flp-In-293 cells assessed as reduction in Emax for additional 5-HT-stimulated calcium flux at <1 uM pre-incubated for 30 mins followed by drug wash out (3 times) by Fluo-4 direct dye based FLIPR assay; format: functional, cell-based; conditions: dose microM <1, time 30.0 min
[11] = molecular target: T3, 5-hydroxytryptamine receptor 2A (Homo sapiens, UniProt P28223); assay: Agonist activity at human 5-HT2A receptor expressed in human Flp-In-293 cells assessed as induction of calcium flux incubated for 1 hr by Fluo-4 direct dye based FLIPR assay relative to 5-HT; format: functional, cell-based; conditions: filed as agonist
[12] = molecular target: T2, 5-hydroxytryptamine receptor 2C
[13] = molecular target: T1, 5-hydroxytryptamine receptor 2C (Homo sapiens); assay: Agonist activity at human 5-HT2C receptor expressed in human Flp-In-293 cells assessed as induction of calcium flux incubated for 1 hr by Fluo-4 direct dye based FLIPR assay relative to 5-HT; format: functional, cell-based; conditions: filed as partial agonist
[14] = molecular target: T1, 5-hydroxytryptamine receptor 2C (Homo sapiens); assay: Agonist activity at human 5-HT2C INI receptor expressed in human Flp-In-293 cells assessed as increase in [3H]myo-inositol accumulation at 1 uM after 30 hrs; format: functional, cell-based; conditions: filed as partial agonist; in short: as §3
[15] = molecular target: T1, 5-hydroxytryptamine receptor 2C (Homo sapiens); assay: Agonist activity at human 5-HT2C INI receptor expressed in human Flp-In-293 cells assessed as increase in [3H]myo-inositol accumulation at 1 uM after 5 mins; format: functional, cell-based; conditions: filed as partial agonist; in short: as §3
[16] = molecular target: T4, 5-hydroxytryptamine receptor 2B (Homo sapiens, UniProt P41595); assay: Agonist activity at human 5-HT2B receptor expressed in human Flp-In-293 cells assessed as induction of calcium flux incubated for 1 hr by Fluo-4 direct dye based FLIPR assay relative to 5-HT; format: functional, cell-based; conditions: filed as agonist
[17] = molecular target: T1, 5-hydroxytryptamine receptor 2C (Homo sapiens); assay: Agonist activity at human 5-HT2C INI receptor expressed in human Flp-In-293 cells assessed as increase in [3H]myo-inositol accumulation at 1 uM measured up to 5 hrs; format: functional, cell-based; conditions: filed as partial agonist, time hrs <=5; in short: as §3
[18] = molecular target: T4, 5-hydroxytryptamine receptor 2B
[19] = molecular target: T1, 5-hydroxytryptamine receptor 2C (Homo sapiens); assay: Agonist activity at human 5-HT2C INI receptor expressed in human Flp-In-293 cells assessed as increase in [3H]myo-inositol accumulation at 1 uM after 90 mins; format: functional, cell-based; conditions: filed as partial agonist; in short: as §3
[20] = molecular target: T3, 5-hydroxytryptamine receptor 2A

T4 sequence (P41595 whole entry): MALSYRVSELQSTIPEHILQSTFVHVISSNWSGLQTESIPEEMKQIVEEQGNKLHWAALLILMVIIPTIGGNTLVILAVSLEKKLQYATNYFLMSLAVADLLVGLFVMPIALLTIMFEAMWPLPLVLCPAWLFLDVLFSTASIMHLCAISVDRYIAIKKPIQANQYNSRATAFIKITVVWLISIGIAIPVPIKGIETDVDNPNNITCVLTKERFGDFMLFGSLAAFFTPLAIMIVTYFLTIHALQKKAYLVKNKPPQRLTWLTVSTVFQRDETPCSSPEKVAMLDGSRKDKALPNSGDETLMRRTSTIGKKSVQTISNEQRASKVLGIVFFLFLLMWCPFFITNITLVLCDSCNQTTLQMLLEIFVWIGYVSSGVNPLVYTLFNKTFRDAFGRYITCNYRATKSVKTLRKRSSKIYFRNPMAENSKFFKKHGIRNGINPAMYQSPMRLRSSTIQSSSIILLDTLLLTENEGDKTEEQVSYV
T3 sequence (P28223 whole entry): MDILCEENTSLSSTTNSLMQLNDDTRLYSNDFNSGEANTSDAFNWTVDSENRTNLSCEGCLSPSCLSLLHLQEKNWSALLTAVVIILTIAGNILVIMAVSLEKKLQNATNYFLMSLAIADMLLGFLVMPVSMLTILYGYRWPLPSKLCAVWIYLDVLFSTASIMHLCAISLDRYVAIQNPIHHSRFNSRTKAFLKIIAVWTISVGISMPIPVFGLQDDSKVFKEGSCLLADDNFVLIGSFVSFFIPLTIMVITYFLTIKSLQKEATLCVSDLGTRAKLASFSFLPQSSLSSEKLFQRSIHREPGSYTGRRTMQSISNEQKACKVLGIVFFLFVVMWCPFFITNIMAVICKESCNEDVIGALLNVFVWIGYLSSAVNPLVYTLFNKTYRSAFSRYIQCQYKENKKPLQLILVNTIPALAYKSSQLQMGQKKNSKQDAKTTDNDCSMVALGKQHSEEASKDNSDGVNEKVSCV

Molecule C[C@H](N)Cn1ccc2cc(F)c(Cl)cc21 has a Ratio [1] of 3.3, an EC50 ([2]; read-out: EC50) of 10 nM and an EC50 ([2]; read-out: pEC50 (converted)) of 10.7 nM. For the same molecule, the log(ratio) [3] was 7.94, the Ratio [4] was 0.3 and the EC50 [5] was 2.2 nM. For the same molecule, the log(ratio) [6] was 8.65, the Emax ([7]; filed as agonist) was 87% and the Emax ([8]; filed as agonist) was 99%.
In the case of NC[C@H]1C[C@@H]1c1c(OCCF)ccc2occc12, the Activity [9] is reported as “Active”, the Activity [10] is reported as “inactive” and the EC50 ([2]; read-out: EC50) is reported as 25 nM. For the same molecule, the Emax [11] was 98%, the EC50 [5] was 1.2 nM and the EC50 [12] was 0.603 nM and 0.59 nM. The Emax [13] was 97%, the Activity [14] was “Dose-dependent effect” and the Emax [7] was 28%. The Activity [15] was “Active”, the Emax [16] was 103% and the Emax ([8]; filed as partial agonist) was 94%. The Activity [17] was “Active”, the EC50 [18] was 46 nM and the Activity [19] was “Active”. It also gave an EC50 [20] of 22 nM.
